The EternaBench riboswitch data

System: MS2 coat protein
Test: apparent Kd, MS2 coat protein; higher = weaker binding; RNA-MaP array; FMN 200 µM where present
Outline: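 Two titrations, one without ligand and one with constant ligand, were run with SNAP-549-labelled MS2 coat protein from 0.7 or 1.5 nM, doubling to 3 µM. The targets were designs transcribed by stalled E. coli RNA polymerase on Illumina sequencing-chip clusters, in 100 mM Tris-HCl pH 7.5, 80 mM KCl, 4 mM MgCl2, BSA, DTT, yeast tRNA and Tween-20. The apparent Kd is the median of filtered per-cluster binding-curve fits, with green signal normalised to red-channel RNA signal and control-cluster median Fmax.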

[1] = designed as: ON switch for flavin mononucleotide, no ligand
[2] = ligand present: flavin mononucleotide, designed as: ON switch for flavin mononucleotide
[3] = designed as: OFF switch for flavin mononucleotide, no ligand
[4] = ligand present: flavin mononucleotide, designed as: OFF switch for flavin mononucleotide

UGGUCCCAGCGUUUGCUGGCCGCUCCAGAAGGCGAUCCAACAUGAGGAUCACCCAUGUCACCGAUCGAGGAUAUGGUUAAGGAU
apparent Kd [1]: 242 nM | apparent Kd [2]: 25.4 nM

CGGUGUAGAGGAUAUACGUGAAUUUUGUUAUAUGAUAAUUUACAUGAGGAUCACCCAUGUAGAAGGCUAUAGCG
apparent Kd [3]: 17.9 nM | apparent Kd [4]: 18.1 nM

UAUAUUUAUGUAGGAUAUGGUAUAUAAAAUAUACCAGAAGGACAUGAGGAUCACCCAUGUAUGAAAUUCCAUAAUAAGCGUGUA
apparent Kd [3]: 12.2 nM | apparent Kd [4]: 13.8 nM

UUAAUCAUGUAGAAGGACGGAUAUUAAGAGUACGUAGGAUAUACAGCAGACAUGAGGAUCACCCAUGUGAACAUGGUACAUAGG
apparent Kd [3]: 180 nM | apparent Kd [4]: 55 nM

UGUCGGAGCAGAGGAUAUUACAUGAGGAUCACCCAUGUAUGAACCAAUAGCUGGAAACAGCAAUGUAAGAAGGCUCCUCCGACA
apparent Kd [3]: 6.18 nM | apparent Kd [4]: 20.5 nM

UGUUGUAUUACAGGAUAUCUAGUUUUUUUAUUUAGAGAAGGGUAUUCACAUGAGGAUCACCCAUGUAUAUACGAGGAAGUUGUG
apparent Kd [1]: 46.6 nM | apparent Kd [2]: 56.1 nM

AAUAUAAAGAGCUGGUAAAACUCGACAUGAGGAUCACCCAUGUAGGAUAUCAGCACGAUAAGUGCUGAGAAGGACAUCCAGCUC
apparent Kd [3]: 15.4 nM | apparent Kd [4]: 17.6 nM

AGUGGCCGAGGAUAUACGGACGUGUCGCCGGGUGUCGUGGGACAUGAGGAUCACCCAUGUAGAAGGUGGUUGUU
apparent Kd [3]: 170 nM | apparent Kd [4]: 219 nM

GCCAACUCGUGAGGAUAUGGCACCUUAUUGGUGCCAGAAGGCAUGUCAAUUGACAUGAGGAUCACCCAUGUAUUAUAGUUGGCA
apparent Kd [1]: 563 nM | apparent Kd [2]: 88.2 nM

AGAAAUUAGUGAGGAUAUGCAUAAAUUGUAGCUGCAGAAGGCACGGACCACAAGACAUGAGGAUCACCCAUGUGGUAUUUAGAU
apparent Kd [3]: 29.9 nM | apparent Kd [4]: 34.9 nM

CUUCCAGUUGCAGGAUAUCGGGAGGAGAGAUUACGAGAAGGGCAACAUGAGGAUCACCCAUGUAUGUGCUUGGGACAACCUAUC
apparent Kd [3]: 13.2 nM | apparent Kd [4]: 38.2 nM

CUGAAUCGAGGAUAUUGUACUGCUGACAUGAGGAUCACCCAUGUAUGUUAACUCGGCCGUCGAGAAGGCGAACAUA
apparent Kd [3]: 27.6 nM | apparent Kd [4]: 18 nM

GAGCUAUGAGGAUAUGCAUAUAUACGGAUUCGUGUAGUACUACAUGAGGAUCACCCAUGUAGAAGGCGUGGCUG
apparent Kd [3]: 13.4 nM | apparent Kd [4]: 16.7 nM

GACGGACAUGAGGAUCACCCAUGUAGGUUGGCCACAGGAUAUGCAAAACGGCCUGCCGCGGCAGAAGGGUGAGCCC
apparent Kd [1]: 39.1 nM | apparent Kd [2]: 43.7 nM

AGUCUGCUAGGAUAUACAUGAGGAUCACCCAUGUCUAUCAAUAGACUAUUAACCUGGUGUAGAAGGAGCUUGUA
apparent Kd [3]: 11.2 nM | apparent Kd [4]: 14.4 nM

AUGCCCUGAGGAUAUCUCAUCUCGCACAUGAGGAUCACCCAUGUUCUUCUCUGGGUUUCGAGAGAAGGCAGGCCUA
apparent Kd [3]: 701 nM | apparent Kd [4]: 366 nM

GUAGCUAUCGGAGGAUAUUCAUACUGGAAACGGACAUGAGGAUCACCCAUGUGGCGAAAGCCUUGGGAGAAGGCCGAUCGCUAC
apparent Kd [1]: 123 nM | apparent Kd [2]: 8.13 nM

GCAUAUCAGGGAGGAUAUGACAUGAGGAUCACCCAUGUAAUUAUGGCUCUGUCAGAAGGCCCAUCGUCACUAUAGUGACGAGAC
apparent Kd [3]: 370 nM | apparent Kd [4]: 139 nM

GGGCUCAUCGAGAAGGCCUCAACAUGAGGAUCACCCAUGUUGUAAUAUGGGAGGAUAUCGAUGAUACAGCUACGUUUCGUACCC
apparent Kd [1]: 18 nM | apparent Kd [2]: 6.25 nM

GGAGCCGGUACUGAGGAUAUUCAUAUUAAAACAUGAGGAUCACCCAUGUGGGCCAGAAGGCCUUGGGAGAAGGCAGACCAGCUCG
apparent Kd [1]: 238 nM | apparent Kd [2]: 22.1 nM

UUAUUUUUACAGAAGGUUUAAUAAUAUGUAUGAGAAGGAUAUGUAACAUGAGGAUCACCCAUGUUUCAUCUAUAUGAGGAUCAU
apparent Kd [3]: 6.61 nM | apparent Kd [4]: 5.57 nM

UCGCCAGGUACAGGAUAUGUGGAUCAGUCAAGUAACUUGCUGAACAUGAGGAUCACCCAUGUAUCACAGAAGGGUGCCUCAAAA
apparent Kd [1]: 199 nM | apparent Kd [2]: 10.8 nM

GAUAGGACAGAGAAGGUACGUGCUAGAGAUACUAGCAAAAUACCUCAACAUGAGGAUCACCCAUGUAAGGAUAUCUGUCCUAUC
apparent Kd [3]: 5.7 nM | apparent Kd [4]: 6.19 nM

UGGUACAUCGGAGGAUAUCGUGUGUAAACAUGAGGAUCACCCAUGUCGUACGAGAGUACGGAGAUCGAGAAGGCCGAUGUACCU
apparent Kd [1]: 16.4 nM | apparent Kd [2]: 15.1 nM

AAAAGCAAAGGAUAUACAUGAGGAUCACCCAUGUAAAAAAGAAAAGAGUAUAUGGCAUGUAGAAGGUUGCGUGG
apparent Kd [3]: 34.5 nM | apparent Kd [4]: 49.8 nM

AAAUAAAGUACCUAGAUAUCCUCACAUGAGGAUCACCCAUGUCAGGAUAUUUGUCCUAAAAGGACAGAGAAGGGACAAGGUAUA
apparent Kd [3]: 5.52 nM | apparent Kd [4]: 9.72 nM

GUGCCUUAUGAGAAGGCGAUCAUGAAACAUGAUCGAGGAUAUCAUGAAAACAUGAGGAUCACCCAUGUAUGGGUAUUAUGGUAC
apparent Kd [1]: 107 nM | apparent Kd [2]: 27.8 nM

UGUAUGGACAGAGGAUAUACGUGCUAGAGAUACUAGCUACAAAUCCUUACAUGAGGAUCACCCAUGUAGAAGGCUGUCCAUACU
apparent Kd [3]: 19.1 nM | apparent Kd [4]: 39.4 nM

CCUCCGUAUGAGGAUAUCGUCCAGGAAACUGGACGAGAAGGCAUGACAUGAGGAUCACCCAUGUUAAAGUGAUG
apparent Kd [3]: 21.4 nM | apparent Kd [4]: 58.4 nM

CCUCUACAUGAGGAUCACCCAUGUCAGGAUAUCGUGUGUUUUUUUUCGGCCGCGCGUGCGAGAAGGGACGUCUU
apparent Kd [3]: 31.9 nM | apparent Kd [4]: 32 nM

GGUGGACAUGAGGAUCACCCAUGUGAGGAUAUCGGCUGGCUACUCGCUGACGGCUGCUCGAGAAGGCGCAUUGU
apparent Kd [3]: 46.3 nM | apparent Kd [4]: 95.6 nM

AAACCCUGAGGAUAUACAUAACAACAAAGCCUCACGUGCCAACAUGAGGAUCACCCAUGUAGAAGGCAGGCCAA
apparent Kd [3]: 12.8 nM | apparent Kd [4]: 41.7 nM

GGCAUGUGGGCAGGAUAUAACUCGGUCUCUAGGUUAGAAGGGCCACACAUGAGGAUCACCCAUGUCGACCAGGCAGUCCUCCCU
apparent Kd [3]: 26.2 nM | apparent Kd [4]: 60.5 nM

UUACCUCAUGAGAAGGACAUGAGGAUCACCCAUGUAGGAUAUCGUGGGACAGUGGAAUUGAAUCUUCGGAUUCAAUAACUCUAU
apparent Kd [1]: 327 nM | apparent Kd [2]: 26.1 nM

CCGAGUGGCGUACAGGAUAUGUUGCGUGGAACAUGAGGAUCACCCAUGUAUUUGCUCCUGCAUACGCAGAAGGGUGCGUCCUGGG
apparent Kd [1]: 52.9 nM | apparent Kd [2]: 17.4 nM

AAUGUUGGAGGAUAUACGCGAGUGCUCAGUUGGCCCGGUCGACAUGAGGAUCACCCAUGUAGAAGGCCGACGCU
apparent Kd [3]: 14.4 nM | apparent Kd [4]: 16.9 nM
